GRK2 inh – blocks RNA aptamer binding to human GRK2. inhibition of aptamer binding, % at 10 µM. bead flow cytometry, FAM-aptamer displacement from GRK2. AID 488847. 330,000 tested, 0.59% active;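 active means inhibition of aptamer binding above 40%, roughly 3 SD of noise, on plates passing a quality check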;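 further: median bead fluorescence of bound FAM aptamer so fluorescent compounds give negative values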
LMPTP inh – blocks human LMPTP phosphatase; P24666; recombinant LMPTP-A, OMFP fluorogenic substrate, fluorescence intensity; inhibition, % at 20 µM; AID 651560; 360,000 tested, 0.22% active;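 active means compounds that cut the enzyme signal by at least half of the control window in the single-dose screen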
Target sequence (P24666 whole entry, looked up): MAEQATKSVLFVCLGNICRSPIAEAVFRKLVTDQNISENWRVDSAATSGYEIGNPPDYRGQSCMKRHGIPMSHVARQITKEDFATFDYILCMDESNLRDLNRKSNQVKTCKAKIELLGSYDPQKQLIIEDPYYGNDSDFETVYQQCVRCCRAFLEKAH
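Test system: LMPTP-A phosphatase enzyme; input: 0.625 nM LMPTP-A final; reagent: OMFP substrate, 400 µM final; compound dosing: 20 µM single dose, 3% DMSO; incubation: 50 min dark incubation at room temperature; measured by: endpoint fluorescence intensity from OMFP dephosphorylation; measure: % inhibition relative to no-enzyme and uninhibited control wells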
STEP block – blocks human striatal-enriched tyrosine phosphatase. 360,000 tested, 0.25% active. AID 588621. P54829. inhibition, % at 20 µM. recombinant STEP, OMFP fluorogenic substrate, fluorescence;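 active means inhibition at 20 µM, scaled per plate between control wells, above about 37%, limit read from the data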
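System: STEP (striatal-enriched tyrosine phosphatase) enzyme, cell-free; medium: Bis-Tris pH 6.0 buffer with DTT, detergent; dosing: 20 µM, 1% DMSO; times: reaction 20 min, ambient temperature; detection: fluorescence, 480/540 nm; read-out basis: normalized % inhibition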
DNMT1 block – inhibitors of human DNMT1 | inhibition (reported as % activation of signal), % at 10 µM | AID 588458 | DNMT1 molecular beacon, Hinp1I cleavage, fluorescence | P26358 | 360,000 tested, 0.83% active; in the data active means inhibition above about 50%
Scp1 inh – Scp-1 (human) phosphatase inhibition; Recombinant Scp1, phosphopeptide, malachite green phosphate absorbance; inhibition, % at 20 µM; 340,000 tested, 0.88% active; AID 493091; Q9GZU7;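 active means inhibition above about 50% at 20 µM, limit read from the data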
Target sequence (Q9GZU7 76-261 limits assumed): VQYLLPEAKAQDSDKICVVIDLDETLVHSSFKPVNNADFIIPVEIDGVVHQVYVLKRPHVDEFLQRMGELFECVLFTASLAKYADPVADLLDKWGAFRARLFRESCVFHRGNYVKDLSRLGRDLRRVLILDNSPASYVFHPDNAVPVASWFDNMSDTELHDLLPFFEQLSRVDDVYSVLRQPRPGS
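Test system: SCP-1 catalytic domain; Buffer or medium: Acidic Tris acetate buffer with magnesium and detergent; Also added: Phosphorylated 17-residue peptide substrate; Compound: single 20 µM dose, 1% DMSO; Schedule: enzyme reaction 45 min at room temperature, colour 5 min, stabilisation 30 min; Signal: Phosphate-binding colour reagent, absorbance read at 630 nm.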
SUMO1 PPI mod – alters human SUMO1 binding to SIM partners; inhibition, % at 20 µM; SUMO1 binding to a labelled peptide, TR-FRET, 1 h; 360,000 tested, 0.33% active; P63165; in the data active means inhibition above about 37%
Target sequence (P63165 whole entry, looked up): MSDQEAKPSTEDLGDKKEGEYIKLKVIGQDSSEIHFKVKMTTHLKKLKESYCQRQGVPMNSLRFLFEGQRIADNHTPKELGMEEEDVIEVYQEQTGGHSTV
Scp1 confirm – confirmation of human Scp-1 phosphatase inhibitors | recombinant SCP-1 catalytic domain, phosphate release, malachite green absorbance | inhibition, % at 20 µM | AID 540281 | shares compounds with Scp1 inh | 2,500 tested, 61% active
MG interference – counter-screen for Scp-1 inhibitors: colorimetric interference; apparent inhibition (interference), % at 20 µM; 2,500 tested, under 10 active; Colorimetric interference counterscreen, malachite green absorbance 630 nm; shares compounds with Scp1 inh; AID 540313;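 further: compounds added after enzyme reaction finished so only phosphate colour detection is probed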
Scp1 DSF – binds human Scp-1, shifting its melting temperature | Recombinant SCP1, Sypro Orange thermal shift Tm | AID 540329 | thermal shift relative to vanadate control, % at 40 µM | 1,500 tested, 25% active | shares compounds with Scp1 inh;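 active means substances whose mean melting-temperature shift, as a percentage of the reference inhibitor's shift, reaches about 5.3%, limit read from the data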
Hits are given with their value. An excerpt weighted towards active compounds, which were near 2.1% of everything screened.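 How the source made its calls, unless noted: active means inhibition of at least 30% at 20 µM; inactive means the rest.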

For Cc1ccc(NC(=O)CSc2nnc(NC3CC3)s2)cc1S(=O)(=O)N1CCOCC1 the results were LMPTP inh inactive, STEP block inactive, DNMT1 block inactive and SUMO1 PPI mod inactive.
Cc1cc(C)c(S(=O)(=O)N(C)CC(=O)N2CCCC2)c(C)c1 was read as LMPTP inh inactive, STEP block inactive, DNMT1 block inactive and SUMO1 PPI mod inactive.
COc1ccc(S(=O)(=O)N(C)C[C@H]2Oc3c(NC(=O)Nc4c(C)noc4C)cccc3C(=O)N([C@@H](C)CO)C[C@H]2C)cc1 was read as GRK2 inh inactive, LMPTP inh inactive, STEP block inactive, DNMT1 block inactive, Scp1 inh 56, SUMO1 PPI mod inactive, Scp1 confirm inactive and MG interference inactive.
Screening COCCCNc1cc(C)nc2ccccc12 returned GRK2 inh inactive, LMPTP inh inactive, STEP block inactive, DNMT1 block inactive, Scp1 inh inactive and SUMO1 PPI mod inactive.
CC1=CC(=O)C(Sc2ccc(C)cc2)=CC1=O was read as LMPTP inh inactive, STEP block inactive, DNMT1 block inactive and SUMO1 PPI mod inactive.
`CC(=O)Nc1ccc(NC(=O)CCS(=O)(=O)c2ccc3c(c2)oc(=O)n3C)cc1` gave GRK2 inh inactive, LMPTP inh inactive, STEP block inactive, DNMT1 block inactive, Scp1 inh inactive and SUMO1 PPI mod inactive.
For O=C1NCCN1CCNS(=O)(=O)c1ccc2ccccc2c1 the results were GRK2 inh inactive, LMPTP inh inactive, STEP block inactive, DNMT1 block inactive, Scp1 inh inactive, SUMO1 PPI mod inactive, Scp1 confirm inactive and MG interference inactive.
For CCCN1C(=O)c2cc(C(=O)NC3CCCCCC3)ccc2C1O (stereo not given) the results were GRK2 inh inactive, LMPTP inh inactive, STEP block inactive, DNMT1 block inactive, Scp1 inh 60.4, SUMO1 PPI mod inactive, Scp1 confirm inactive and MG interference inactive.
For c1cncc(CN=C2Nc3ccccc3CS2)c1 the results were GRK2 inh inactive, LMPTP inh inactive, STEP block inactive, DNMT1 block inactive, Scp1 inh 69, SUMO1 PPI mod inactive, Scp1 confirm inactive and MG interference inactive.
`NS(=O)(=O)c1ccc(NC(=O)c2ccc3nccnc3c2)cc1` gave GRK2 inh inactive, LMPTP inh inactive, STEP block inactive, DNMT1 block inactive, Scp1 inh inactive and SUMO1 PPI mod inactive.
`C[C@H]1CN([C@@H](C)CO)C(=O)c2cccc(NS(=O)(=O)c3cn(C)cn3)c2O[C@H]1CN(C)S(C)(=O)=O` gave GRK2 inh inactive, LMPTP inh inactive, STEP block inactive, DNMT1 block inactive, Scp1 inh inactive and SUMO1 PPI mod inactive.
Screening OCCNc1nc(-c2cccnc2)nc2ccccc12 returned GRK2 inh inactive, LMPTP inh inactive, STEP block inactive, DNMT1 block inactive, Scp1 inh inactive and SUMO1 PPI mod inactive.
`O=C(NCCN1CCN(Cc2ccccc2)CC1)c1ccc(CS(=O)(=O)c2c(Cl)cccc2Cl)o1` gave LMPTP inh inactive, STEP block inactive, DNMT1 block inactive and SUMO1 PPI mod inactive.
Screening Nc1nc2ncccn2c1-c1ccc(C(F)(F)F)cc1 returned LMPTP inh inactive and SUMO1 PPI mod inactive.
For CCN1/C(=C/c2sc(-c3ccccc3C)c[n+]2C)Sc2ccccc21 the results were LMPTP inh inactive, STEP block inactive, DNMT1 block inactive, Scp1 inh inactive and SUMO1 PPI mod inactive.
Screening CSc1ccc(/C=N/NC(=O)c2ccc(C)c(C)c2)cc1 returned GRK2 inh inactive, LMPTP inh inactive, STEP block inactive, DNMT1 block inactive, Scp1 inh 83.3, SUMO1 PPI mod inactive, Scp1 confirm 59.3, MG interference inactive and Scp1 DSF inactive.
For CC(=O)Nc1ccc(-c2nnc(SCC(=O)n3c4c(c5ccccc53)CCCC4)n2C)cc1 the results were LMPTP inh inactive, STEP block inactive, DNMT1 block inactive, Scp1 inh 84.1, SUMO1 PPI mod inactive, Scp1 confirm inactive and MG interference inactive.
Screening CC(NC(=O)COC(=O)CNC(=O)c1ccc(-c2ccccc2)cc1)c1ccccc1 (stereo not given) returned GRK2 inh inactive, LMPTP inh inactive, STEP block inactive, DNMT1 block inactive, Scp1 inh inactive and SUMO1 PPI mod inactive.
CO[C@@H]1CN(C)C(=O)c2ccc(NC(=O)c3ccccc3F)cc2OC[C@@H](C)N(CC2CCOCC2)C[C@@H]1C was read as LMPTP inh inactive and SUMO1 PPI mod inactive.
For CC1CCc2nc3ccccc3c(C(=O)OCC(=O)N3CCc4ccccc43)c2C1 (stereo not given) the results were GRK2 inh inactive, LMPTP inh inactive, STEP block inactive, DNMT1 block inactive, Scp1 inh 50, SUMO1 PPI mod inactive, Scp1 confirm inactive and MG interference inactive.
Cc1ccccc1OCC(=O)Nc1ccccc1NC(=O)c1ccco1 was read as GRK2 inh inactive, LMPTP inh inactive, STEP block inactive, DNMT1 block inactive, Scp1 inh inactive and SUMO1 PPI mod inactive.
CC(C)(C)C(c1nc2ccccc2[nH]1)n1c(-c2ccsc2)nc2ccccc21 (stereo not given) was read as LMPTP inh inactive and SUMO1 PPI mod inactive.
Screening CC[n+]1c(/C=C/Nc2ccccc2)sc2ccccc21 returned GRK2 inh inactive, LMPTP inh inactive, STEP block inactive, DNMT1 block inactive, Scp1 inh 109.2, SUMO1 PPI mod inactive, Scp1 confirm inactive and MG interference inactive.
Screening COc1ccc(C(C)NC(=O)C2CCN(CCOc3ccc(Cl)cc3Cl)CC2)cc1OC (stereo not given) returned LMPTP inh inactive, STEP block inactive, DNMT1 block inactive and SUMO1 PPI mod inactive.
For CC(C)S(=O)(=O)C1=NSC2=NC(=O)/C(=C\c3ccc(-c4cccc(C(=O)O)c4)o3)C(=N)N21 the results were LMPTP inh inactive, STEP block inactive, DNMT1 block inactive, Scp1 inh 65, SUMO1 PPI mod inactive, Scp1 confirm 68, MG interference inactive and Scp1 DSF inactive.
Screening CCN(C[C@H]1N[C@@](Cc2ccccc2)(C(=O)OC)[C@H]2C(=O)N(C)C(=O)[C@@H]12)C(=O)COC returned GRK2 inh inactive, LMPTP inh inactive, STEP block inactive, DNMT1 block inactive, Scp1 inh 50, SUMO1 PPI mod inactive, Scp1 confirm inactive and MG interference inactive.

Source: PubChem BioAssay (several laboratories)
